Source: ChEMBL document CHEMBL1156417, “Transferable resistance to aminoglycosides by methylation of G1405 in 16S rRNA and to hydrophilic fluoroquinolones by QepA-mediated efflux in Escherichia coli” (2007)
≈ marks a conversion by molar mass, not a printed value.

Columns and labels:
Type in all cases: functional
Escherichia coli [1] = test: Antibacterial activity against Escherichia coli 1540 isolate by […]
In short: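 Disk diffusion on Mueller-Hinton agar following Comité de l'Antibiogramme de la Société Française de Microbiologie standards; clinical isolate from Belgian hospital screening; strains grown in brain heart infusion broth or agar at 37°C.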

Escherichia coli [2] = test: Antibacterial activity against Escherichia coli C600Rif by Etest
In short: (§1)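 MIC read by Etest on Mueller-Hinton agar after 24 h incubation. Strains were grown in brain heart infusion broth or on agar at 37°C. C600Rif served as the conjugation recipient and TOP10 as the transformation recipient.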

Escherichia coli [3] = test: Antibacterial activity against Escherichia coli TOP10 containing pIP1206 plasmid by Etest; in short: as §1
Escherichia coli [4] = test: Antibacterial activity against Escherichia coli C600Rif in presence of 40 ug/ml efflux pump inhibitor 1-(1-naphthylmethyl)-piperazine by Etest
Escherichia coli [5] = test: Antibacterial activity against Escherichia coli C600Rif in presence of 50 ug/ml efflux pump inhibitor phenyl-arginine-beta-naphthylamide by Etest
Escherichia coli [6] = test: Antibacterial activity against Escherichia coli C600Rif containing pIP1206 plasmid by Etest; in short: as §1
Escherichia coli [7] = test: microbe, parasite or virus in culture
Escherichia coli [8] = test: Antibacterial activity against Escherichia coli C600Rif containing pIP1206 plasmid in presence of 50 ug/ml efflux pump inhibitor phenyl-arginine-beta-naphthylamide by Etest
Escherichia coli [9] = test: Antibacterial activity against Escherichia coli TOP10 by Etest; in short: as §1
Escherichia coli [10] = test: Antibacterial activity against Escherichia coli TOP10 in presence of 40 ug/ml efflux pump inhibitor 1-(1-naphthylmethyl)-piperazine by Etest
Escherichia coli [11] = test: Antibacterial activity against Escherichia coli TOP10 in presence of 50 ug/ml efflux pump inhibitor phenyl-arginine-beta-naphthylamide by Etest
Escherichia coli [12] = test: Antibacterial activity against Escherichia coli TOP10 containing pIP1206 plasmid in presence of 40 ug/ml efflux pump inhibitor 1-(1-naphthylmethyl)-piperazine by Etest
Escherichia coli [13] = test: Antibacterial activity against Escherichia coli TOP10 containing pIP1206 plasmid in presence of 50 ug/ml efflux pump inhibitor phenyl-arginine-beta-naphthylamide by Etest
Escherichia coli [14] = test: Antibacterial activity against Escherichia coli TOP10 containing pAT851 plasmid by Etest; in short: as §1
Escherichia coli [15] = test: Antibacterial activity against Escherichia coli TOP10 containing pAT851 in presence of 40 ug/ml efflux pump inhibitor 1-(1-naphthylmethyl)-piperazine by Etest
Escherichia coli [16] = test: Antibacterial activity against Escherichia coli TOP10 containing pAT851 in presence of 50 ug/ml efflux pump inhibitor phenyl-arginine-beta-naphthylamide by Etest

Compound: NCC[C@H](O)C(=O)N[C@@H]1C[C@H](N)[C@@H](O[C@H]2O[C@H](CN)[C@@H](O)[C@H](O)[C@H]2O)[C@H](O)[C@H]1O[C@H]1O[C@H](CO)[C@@H](O)[C@H](N)[C@H]1O [AMIKACIN]
- MIC (Escherichia coli [1]): > 512 µg/mL

Compound: CN(C)c1ccc(O)c2c1C[C@H]1C[C@H]3[C@H](N(C)C)C(O)=C(C(N)=O)C(=O)[C@@]3(O)C(O)=C1C2=O [MINOCYCLINE]
- MIC (Escherichia coli [1]): 16 µg/mL (≈ 35 µM)

Compound: O=C(N[C@H](CO)[C@H](O)c1ccc([N+](=O)[O-])cc1)C(Cl)Cl [CHLORAMPHENICOL]
- MIC (Escherichia coli [1]): > 256 µg/mL

Compound: O=C(O)c1cn(C2CC2)c2cc(N3CCNCC3)c(F)cc2c1=O [CIPROFLOXACIN]
- MIC (Escherichia coli [2]): 0.023 µg/mL (≈ 0.0694 µM)
- MIC (Escherichia coli [1]): > 32 µg/mL
- MIC (Escherichia coli [3]): 0.023 µg/mL (≈ 0.0694 µM)

Compound: CC1(C)S[C@@H]2[C@H](NC(=O)[C@H](N)c3ccccc3)C(=O)N2[C@H]1C(=O)O [AMPICILLIN]
- MIC (Escherichia coli [1]): > 256 µg/mL

Compound: CCn1cc(C(=O)O)c(=O)c2ccc(C)nc21 [NALIDIXIC ACID]
- MIC (Escherichia coli [2]): 2 µg/mL (≈ 8.61 µM)
- MIC (Escherichia coli [4]): 1.5 µg/mL
- MIC (Escherichia coli [5]): 1.5 µg/mL
- MIC (Escherichia coli [6]): 2 µg/mL (≈ 8.61 µM)
- MIC (Escherichia coli [7]): 1.5 µg/mL (≈ 6.46 µM)
- MIC (Escherichia coli [8]): 1.5 µg/mL
- MIC (Escherichia coli [9]): 1.5 µg/mL (≈ 6.46 µM)
- MIC (Escherichia coli [10]): 1 µg/mL
- MIC (Escherichia coli [11]): 1 µg/mL
- MIC (Escherichia coli [3]): 1.5 µg/mL (≈ 6.46 µM)
- MIC (Escherichia coli [12]): 1 µg/mL
- MIC (Escherichia coli [13]): 1 µg/mL
- MIC (Escherichia coli [14]): 1.5 µg/mL (≈ 6.46 µM)
- MIC (Escherichia coli [15]): 1 µg/mL
- MIC (Escherichia coli [16]): 1 µg/mL

Compound: C[C@H]1COc2c(N3CCN(C)CC3)c(F)cc3c(=O)c(C(=O)O)cn1c23.C[C@H]1COc2c(N3CCN(C)CC3)c(F)cc3c(=O)c(C(=O)O)cn1c23.O [LEVOFLOXACIN]
- MIC (Escherichia coli [2]): 0.032 µg/mL
- MIC (Escherichia coli [6]): 0.032 µg/mL
- MIC (Escherichia coli [9]): 0.006 µg/mL
- MIC (Escherichia coli [3]): 0.006 µg/mL

Compound: COc1c(N2C[C@@H]3CCCN[C@@H]3C2)c(F)cc2c(=O)c(C(=O)O)cn(C3CC3)c12 [MOXIFLOXACIN]
- MIC (Escherichia coli [2]): 0.064 µg/mL (≈ 0.159 µM)
- MIC (Escherichia coli [4]): 0.032 µg/mL
- MIC (Escherichia coli [5]): 0.032 µg/mL
- MIC (Escherichia coli [6]): 0.094 µg/mL (≈ 0.234 µM)
- MIC (Escherichia coli [7]): 0.032 µg/mL (≈ 0.0797 µM)
- MIC (Escherichia coli [8]): 0.006 µg/mL
- MIC (Escherichia coli [9]): 0.004 µg/mL (≈ 0.00996 µM)
- MIC (Escherichia coli [10]): 0.002 µg/mL
- MIC (Escherichia coli [11]): 0.002 µg/mL
- MIC (Escherichia coli [3]): 0.006 µg/mL (≈ 0.0149 µM)
- MIC (Escherichia coli [12]): 0.002 µg/mL
- MIC (Escherichia coli [13]): 0.002 µg/mL
- MIC (Escherichia coli [14]): 0.004 µg/mL (≈ 0.00996 µM)
- MIC (Escherichia coli [15]): 0.002 µg/mL
- MIC (Escherichia coli [16]): 0.002 µg/mL

Compound: CCN[C@@H]1C[C@H](N)[C@@H](O[C@H]2OC(CN)=CC[C@H]2N)[C@H](O)[C@H]1O[C@H]1OC[C@](C)(O)[C@H](NC)[C@H]1O [NETILMICIN]
- MIC (Escherichia coli [1]): > 512 µg/mL

Compound: CO/N=C(\C(=O)N[C@@H]1C(=O)N2C(C(=O)O)=C(COC(C)=O)CS[C@H]12)c1csc(N)n1 [CEFOTAXIME]
- MIC (Escherichia coli [1]): 32 µg/mL (≈ 70.3 µM)

Compound: NC[C@H]1O[C@H](O[C@H]2[C@H](O)[C@@H](O[C@H]3O[C@H](CO)[C@@H](O)[C@H](N)[C@H]3O)[C@H](N)C[C@@H]2N)[C@H](N)C[C@@H]1O [TOBRAMYCIN]
- MIC (Escherichia coli [1]): > 512 µg/mL

Compound: CCn1cc(C(=O)O)c(=O)c2cc(F)c(N3CCN(C)CC3)cc21 [PEFLOXACIN]
- MIC (Escherichia coli [2]): 0.094 µg/mL (≈ 0.282 µM)
- MIC (Escherichia coli [6]): 0.094 µg/mL (≈ 0.282 µM)
- MIC (Escherichia coli [3]): 0.023 µg/mL (≈ 0.069 µM)

Compound: CCn1cc(C(=O)O)c(=O)c2cc(F)c(N3CCNCC3)cc21 [NORFLOXACIN]
- MIC (Escherichia coli [2]): 0.064 µg/mL (≈ 0.2 µM)
- MIC (Escherichia coli [4]): 0.047 µg/mL
- MIC (Escherichia coli [5]): 0.032 µg/mL
- MIC (Escherichia coli [6]): 1.5 µg/mL (≈ 4.7 µM)
- MIC (Escherichia coli [7]): 0.064 µg/mL (≈ 0.2 µM)
- MIC (Escherichia coli [8]): 0.047 µg/mL
- MIC (Escherichia coli [9]): 0.032 µg/mL (≈ 0.1 µM)
- MIC (Escherichia coli [10]): 0.016 µg/mL
- MIC (Escherichia coli [11]): 0.016 µg/mL
- MIC (Escherichia coli [3]): 0.38 µg/mL (≈ 1.19 µM)
- MIC (Escherichia coli [12]): 0.016 µg/mL
- MIC (Escherichia coli [13]): 0.016 µg/mL
- MIC (Escherichia coli [14]): 0.19 µg/mL (≈ 0.595 µM)
- MIC (Escherichia coli [15]): 0.016 µg/mL
- MIC (Escherichia coli [16]): 0.016 µg/mL

Compound: NC[C@H]1O[C@H](O[C@H]2[C@H](O)[C@@H](O[C@H]3O[C@H](CO)[C@@H](O)[C@H](N)[C@H]3O)[C@H](N)C[C@@H]2N)[C@H](O)[C@@H](O)[C@@H]1O [KANAMYCIN]
- MIC (Escherichia coli [1]): > 512 µg/mL

Compound: CN(C)[C@@H]1C(O)=C(C(N)=O)C(=O)[C@@]2(O)C(O)=C3C(=O)c4c(O)cccc4[C@@](C)(O)[C@H]3C[C@@H]12 [TETRACYCLINE]
- MIC (Escherichia coli [1]): > 256 µg/mL

Compound: CC[n+]1c(-c2ccccc2)c2cc(N)ccc2c2ccc(N)cc21.[Br-] [HOMIDIUM BROMIDE]
- MIC (Escherichia coli [2]): 128 µg/mL
- MIC (Escherichia coli [4]): 64 µg/mL
- MIC (Escherichia coli [5]): 128 µg/mL
- MIC (Escherichia coli [6]): 128 µg/mL
- MIC (Escherichia coli [7]): 64 µg/mL
- MIC (Escherichia coli [8]): 64 µg/mL
- MIC (Escherichia coli [9]): 128 µg/mL
- MIC (Escherichia coli [10]): 64 µg/mL
- MIC (Escherichia coli [11]): 64 µg/mL
- MIC (Escherichia coli [3]): 128 µg/mL
- MIC (Escherichia coli [12]): 64 µg/mL
- MIC (Escherichia coli [13]): 64 µg/mL
- MIC (Escherichia coli [14]): 128 µg/mL
- MIC (Escherichia coli [15]): 64 µg/mL
- MIC (Escherichia coli [16]): 128 µg/mL

Compound: COc1c(N2CCNC(C)C2)c(F)cc2c(=O)c(C(=O)O)cn(C3CC3)c12 (centres undefined) [GATIFLOXACIN]
- MIC (Escherichia coli [2]): 0.023 µg/mL (≈ 0.0613 µM)
- MIC (Escherichia coli [4]): 0.016 µg/mL
- MIC (Escherichia coli [5]): 0.016 µg/mL
- MIC (Escherichia coli [6]): 0.032 µg/mL (≈ 0.0852 µM)
- MIC (Escherichia coli [7]): 0.016 µg/mL (≈ 0.0426 µM)
- MIC (Escherichia coli [8]): 0.012 µg/mL
- MIC (Escherichia coli [9]): 0.003 µg/mL (≈ 0.00799 µM)
- MIC (Escherichia coli [10]): 0.002 µg/mL
- MIC (Escherichia coli [11]): 0.002 µg/mL
- MIC (Escherichia coli [3]): 0.003 µg/mL (≈ 0.00799 µM)
- MIC (Escherichia coli [12]): 0.002 µg/mL
- MIC (Escherichia coli [13]): 0.002 µg/mL
- MIC (Escherichia coli [14]): 0.003 µg/mL (≈ 0.00799 µM)
- MIC (Escherichia coli [15]): 0.002 µg/mL
- MIC (Escherichia coli [16]): 0.002 µg/mL
